In ChEMBL document CHEMBL4513216, “Probing the Open Global Health Chemical Diversity Library for Multistage-Active Starting Points for Next-Generation Antimalarials” (ACS Infect Dis, 2020) one finds cytotoxicity data, which are given here for 72 compounds.

The series can be described thus: Toxicity liver stage against HepG2, at 10uM. Particulars: human, HepG2-A16-CD81EGFP cells; read-out: INHIBITION
The format is cell-based. Details: test concentration 10 uM, cell line HepG2-A16-CD81EGFP. In a few lines:
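Uninfected HepG2-A16-CD81EGFP cells, 3 × 10^3 per well, 1536-well, plated on prespotted compound at 10 μM final, parasite-free screening media added to match infected plates; puromycin 10 μM positive, DMSO 0.5% negative; run in parallel with 48 h PbLuc assay at 37 °C, 5% CO2; viability by CellTiter-Glo luminescence, normalized to controls.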
With `OC1(CN2CCCC2)COCCN(c2ncnc3[nH]cnc23)C1` (configuration not stated), the cytotoxicity at 10 µM is 0.458%.

On to `CCSc1nc2ccccc2c(=O)n1OCC(=O)OC`, for which the cytotoxicity at 10 µM was -5.49%.

Consider `Cc1nn(C(C)C)c2cnn(CC(=O)N3CCSCC3)c12`, for which the cytotoxicity at 10 µM turned out to be 5.86%.

As to `Cc1cccc(CN2CC[C@H]3O[C@H](C(=O)Nc4cnccn4)CC[C@H]32)n1`, the cytotoxicity at 10 µM is -144%.

`O=C(Cc1c(F)cccc1Cl)NC1CCCCNC1=O` (configuration not stated): the cytotoxicity at 10 µM worked out at 1.91%.

Consider `COC[C@]1(O)CCN(Cc2cnc(N3CCOCC3)nc2)CC1(C)C`, for which the cytotoxicity at 10 µM worked out at 1.4%.

For `O=C1COC2(CCN(CC3CC3)CC2)CN1c1ccccc1`, the cytotoxicity at 10 µM was -14.6%.

Take `CCc1nccn1C1CCCN(C(=O)c2cc[nH]n2)C1` (configuration not stated): the cytotoxicity at 10 µM is 4.54%.

Take `CCOC(C)c1nccn1CC(=O)Nc1cc(C)on1` (configuration not stated): the cytotoxicity at 10 µM was -5.58%.

For the compound `Cc1ccc(-c2cc(C(=O)N(C)Cc3noc4c3CCCC4)[nH]n2)o1`, the cytotoxicity at 10 µM was -11%.

Regarding `Cc1nn(C)c(N(C)C)c1CNCc1ccnc(N2CCCCC2)c1`, the cytotoxicity at 10 µM was -9.32%.

Turning to `Cc1ccccc1C(C(=O)NCc1nc(-c2ncccn2)no1)N(C)C` (configuration not stated), the cytotoxicity at 10 µM came out at 3.09%.

As to `Cc1cnn(CCC(=O)N2CCOC(c3nc(C(C)(C)C)n[nH]3)C2)c1` (configuration not stated), the cytotoxicity at 10 µM was 5.17%.

Turning to `CNC(=O)[C@@H]1C[C@@H](N)CN1C(=O)CCSCc1ccccc1`, the cytotoxicity at 10 µM stood at 6.7%.

Consider `O=C(CCCC1CCCC1)NS(=O)(=O)CC1CC1`, for which the cytotoxicity at 10 µM was -5.62%.

For `O=C(NC1CC1)[C@H]1COC[C@H]2CN(c3ncc(F)cn3)C[C@H]21`, the cytotoxicity at 10 µM was -0.664%.

Turning to `CC(C)c1nnc(CN2CCCc3ccc(S(N)(=O)=O)cc32)o1`, the cytotoxicity at 10 µM was -1.08%.

Turning to `CCOCCCNc1nc(O)cc(C2CC(=O)N(C)C2)n1` (configuration not stated), the cytotoxicity at 10 µM worked out at 0.873%.

Turning to `Cc1cc(C)nc(N2CCCC(c3nccn3CCCN(C)C)C2)c1` (configuration not stated), the cytotoxicity at 10 µM is -7.97%.

Take `CCN1CCc2c(c(COC)nn2C)C1`: the cytotoxicity at 10 µM came to 5.09%.

Consider `CCOC(=O)c1cccc(N2CCCC3(CCC(=O)N(C4CC4)C3)C2)n1` (configuration not stated), for which the cytotoxicity at 10 µM is -1.38%.

As for `CN1C(=O)CC(C(=O)O)C12CCN(Cc1cc(F)ccc1Cl)CC2` (configuration not stated), the cytotoxicity at 10 µM is -0.309%.

Turning to `O=C(NCc1cn2c(n1)CN(Cc1cccc(F)c1)CC2)C1CCC1`, the cytotoxicity at 10 µM was 8.79%.

For `Cc1nc(CN2CCN(C(=O)CCc3nc(C(C)(C)C)no3)CC2)cs1`, the cytotoxicity at 10 µM was determined as 3.64%.

As to `CSCCC(=O)N1CCCC1c1nnc2n1CCCCC2` (configuration not stated), the cytotoxicity at 10 µM was -5.79%.

As to `O=C1CN(CCCNS(=O)(=O)c2cccc(C(=O)NC3CC3)c2)CCN1`, the cytotoxicity at 10 µM was -3.45%.

For the compound `CCOc1cccc(CN2CCCC(Nc3ccc(F)cc3)C2)c1O` (configuration not stated), the cytotoxicity at 10 µM is -8.93%.

For the compound `Nc1nccc(C2CCCCN2Cc2cccc(F)c2)n1` (configuration not stated), the cytotoxicity at 10 µM was -4%.

Regarding `C[C@]1(O)CCN(Cc2cccnc2)C[C@@H]1Oc1cccc(F)c1`, the cytotoxicity at 10 µM was -8.22%.

Consider `CN(CCc1ccc2c(c1)CCO2)C1CCS(=O)(=O)CC1`, for which the cytotoxicity at 10 µM was -7.94%.

As for `Cc1nc[nH]c1CN1CCCC(CNC(=O)c2ccc(N)nc2)C1` (configuration not stated), the cytotoxicity at 10 µM worked out at 1.56%.

As for `COCCN1CCC(C(=O)N(C)Cc2cccc(Cl)c2)C1` (configuration not stated), the cytotoxicity at 10 µM is -28.6%.

Consider `N#Cc1nccnc1N1CCC(OCCCc2ccccc2)C1` (configuration not stated), for which the cytotoxicity at 10 µM stood at 4.31%.

With `CC(NC(=O)Cn1ccc(=O)n(C)c1=O)c1ccccc1F` (configuration not stated), the cytotoxicity at 10 µM was -10.6%.

On to `CN(Cc1nnc2n1CCC2)C(=O)NCCc1ccc2c(c1)OCO2`, for which the cytotoxicity at 10 µM was -4.77%.

On to `CCS(=O)(=O)NC[C@]12COC[C@H]1CN(Cc1cc(C)on1)C2`, for which the cytotoxicity at 10 µM was 2.34%.

As for `O=C1CCC2(CCC(NCc3cccnc3)CC2)N1Cc1ccccc1` (configuration not stated), the cytotoxicity at 10 µM is -2.04%.

Consider `O[C@@H]1CN(Cc2cccc(F)c2)CC[C@H]1NCc1ccccn1`, for which the cytotoxicity at 10 µM is -1.6%.

For `Fc1cnc(N2CCN3C[C@H](Oc4cncnc4)C[C@H]3C2)nc1`, the cytotoxicity at 10 µM is -5.38%.

`CC(C)c1nn(C)c(N2CCOCC2)c1CNCc1cscn1`: the cytotoxicity at 10 µM is -3.83%.

Turning to `c1cc(CNCc2cccc3c2OCCO3)cc(Cn2cncn2)c1`, the cytotoxicity at 10 µM is -1.54%.

For the compound `O=S(=O)(Cc1c(F)cccc1Cl)Cc1nnnn1C1CC1`, the cytotoxicity at 10 µM is -5.19%.

`Cc1ccc(C(CNCc2cccnc2)N2CCOCC2)s1` (configuration not stated): the cytotoxicity at 10 µM came to 4.03%.

Turning to `Cc1nc(CN2CCC3(CCCO3)CC2)c2ccccn12`, the cytotoxicity at 10 µM was determined as 2.07%.

As for `Cc1n[nH]cc1CNCC(c1ccsc1)N(C)C` (configuration not stated), the cytotoxicity at 10 µM is 3.05%.

For `Cc1ccc(C(=O)N(C)Cc2ccc3c(c2)OCO3)c(=O)[nH]1`, the cytotoxicity at 10 µM was -12%.

Take `CNC(=O)c1cccc(CN2CCN(c3ccncc3)CC2)c1`: the cytotoxicity at 10 µM was -19.7%.

With `COC1CCN(C(=O)Cn2nc(C)cc2C)CC1`, the cytotoxicity at 10 µM amounted to 3.81%.

As for `CCOCC1CN(S(=O)(=O)N(C)C)Cc2cnn(C)c21` (configuration not stated), the cytotoxicity at 10 µM was -4.2%.

`CC(C)N(C)S(=O)(=O)N1CCCC1CC(=O)c1cccs1` (configuration not stated): the cytotoxicity at 10 µM worked out at 5.17%.

Turning to `CC(=O)N1CCC(=O)N(C2CCCC2)Cc2ccccc21`, the cytotoxicity at 10 µM was -6.09%.

In the case of `CCCOc1cc(C)ccc1NC(=O)NCCNC(C)=O`, the cytotoxicity at 10 µM was -6.58%.

In the case of `Cn1ncc2c(N3CCC(F)(F)CC3)nc(-c3ccncc3)nc21`, the cytotoxicity at 10 µM was 9.74%.

As to `CCSCCC(C)NC(=O)Nc1cccn(C)c1=O` (configuration not stated), the cytotoxicity at 10 µM was -2.19%.

For `COc1ccccc1-n1cc(C(=O)NCCCn2nc(C)nc2C)cn1`, the cytotoxicity at 10 µM is 5.02%.

On to `CN1CCOC[C@H]1c1nc(-c2ccc(F)cc2F)c[nH]1`, for which the cytotoxicity at 10 µM was -5.66%.

For the compound `O=C(c1ccn(-c2cccc(Cl)c2)n1)N1CCN(C2CC2)CC1`, the cytotoxicity at 10 µM is -7.03%.

`Cc1cc2cc(C(=O)N[C@@H]3CC[C@@H](N4CCNC(=O)C4)[C@@H]3O)ccc2o1`: the cytotoxicity at 10 µM was -5%.

On to `COCCn1ccc2cc(NC(=O)COC)ccc21`, for which the cytotoxicity at 10 µM amounted to 0.82%.

`CC(COc1ccccc1)NCc1cn2ccccc2n1` (configuration not stated): the cytotoxicity at 10 µM came out at 16.6%.

For `Cn1cnnc1C1CCCN(C(=O)c2cc(Cl)cc(Cl)c2)C1` (configuration not stated), the cytotoxicity at 10 µM was -9.91%.

For `CC(=O)N1CCCC2(CCN(Cc3ccc(Cl)c(F)c3)C2)C1` (configuration not stated), the cytotoxicity at 10 µM came out at 9.58%.

On to `CC(=O)N1CCC(c2cnc(-c3c(C)nn(C)c3C)cn2)CC1`, for which the cytotoxicity at 10 µM was -33.6%.

In the case of `CC(C)CNC(=O)N1CCOC2(CCNCC2)C1`, the cytotoxicity at 10 µM turned out to be 9.28%.

Take `O=C(NCC1CCS(=O)(=O)C1)N(Cc1ccncc1)C1CC1` (configuration not stated): the cytotoxicity at 10 µM was -138%.

For the compound `Cn1nc(C2CCN(C(=O)c3cccs3)CC2)c2cccnc21`, the cytotoxicity at 10 µM was -8.72%.

For `OC(CN1CCN(Cc2cc(F)ccc2F)CC1)C1CC1` (configuration not stated), the cytotoxicity at 10 µM was determined as 0.353%.

Take `Cc1nc(C)n(CC2CCCN(CC(=O)Nc3nnc(C)s3)C2)n1` (configuration not stated): the cytotoxicity at 10 µM is -18.9%.

In the case of `COCCN1C(=O)CCC12CCN(C(=O)CNC(C)=O)CC2`, the cytotoxicity at 10 µM worked out at 3.47%.

Consider `Cc1c[nH]nc1C1CCN(C(=O)Cn2cccn2)C1` (configuration not stated), for which the cytotoxicity at 10 µM was 3.09%.

Regarding `CC(=O)N(Cc1ncc(C(C)C)o1)C1CCN(CCn2cccn2)C1` (configuration not stated), the cytotoxicity at 10 µM was -4.89%.

For the compound `c1cc(CCN2CCC(c3n[nH]c(C4CC4)n3)CC2)ccn1`, the cytotoxicity at 10 µM is 3.39%.
